These results are taken from ChEMBL document CHEMBL1944533, “Synthesis and evaluation of anti-tubercular and antibacterial activities of new 4-(2,6-dichlorobenzyloxy)phenyl thiazole, oxazole and imidazole derivatives. Part 2” (2012).

≈ marks a conversion by molar mass, not a printed value.

Assay type in all cases: functional
Test [1] deals with Mycobacterium tuberculosis. The test is described as follows: Antitubercular activity against Mycobacterium tuberculosis H37Rv after 16 to 24 hrs by microplate alamar blue assay. Put shortly: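 DMSO stocks (12.8 mM) two-fold diluted in Middlebrook 7H12 medium (7H9 with casitone, palmitic acid, BSA, catalase); final concentrations 128 down to 0.5. H37Rv inoculum 2 × 10⁵ cfu/mL added, 37 °C for 7 days, then Tween 80 plus Alamar Blue, further 16–24 h. Fluorescence ex 530/em 590 nm; MIC = lowest concentration giving ≥90% fluorescence reduction versus replicate bacteria-only controls.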
In general terms: Resazurin is reduced to fluorescent resorufin, in cell work by metabolically active cells.

For test [2], the system named is Streptococcus pneumoniae. Kind of test: Antibacterial activity against pencillin-resistant Streptococcus pneumoniae after 16 to 20 hrs by two fold agar dilution method. In short, it runs like this: (§1)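 Two-fold dilutions of test compounds and reference antibiotics made in molten Mueller-Hinton agar held at 37 °C, final range […]; drug-free medium as control. Plates spot-inoculated with culture containing 10⁴ CFU/mL of each clinical isolate, incubated at 37 °C; MIC read as lowest inhibiting concentration.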
Background: In agar dilution, organisms are placed on agar that contains the substance at set levels.

For test [3], the system named is Streptococcus pneumoniae. The test is described as follows: Antibacterial activity against Streptococcus pneumoniae clinical isolate after 16 to 20 hrs by two fold agar dilution method. In short, it runs like this: as §1
The subject of a further test is Staphylococcus aureus. The test is described as follows: Antibacterial activity against Staphylococcus aureus clinical isolate after 16 to 20 hrs by two fold agar dilution method. Put shortly:
as §1

Another test has as its system Escherichia coli. The test is described as follows: Antibacterial activity against Escherichia coli clinical isolate after 16 to 20 hrs by two fold agar dilution method. Put shortly:
as §1

As to `CCCC(=O)Nc1nc(-c2ccc(OCc3c(Cl)cccc3Cl)cc2)c(C(=O)OCC)s1`, the MIC (as a rule, the smallest concentration in the dilution series that meets the test's criterion for growth inhibition) in test [1] was 60.8 µM (≈ 30 µg/mL); in the test on Streptococcus pneumoniae [2], > 128 µM; in the test with Streptococcus pneumoniae [3], ≤ 0.127 µM; against Staphylococcus aureus, > 128 µM; against Escherichia coli, > 128 µM.
For the compound `CCOC(=O)c1sc(NC(=O)c2ccc(Cl)cc2)nc1-c1ccc(OCc2c(Cl)cccc2Cl)cc1`, the MIC in test [1] was 1 µM (≈ 0.562 µg/mL); with Streptococcus pneumoniae [2], > 128 µM; with Streptococcus pneumoniae [3] it was 7.12 µM (≈ 4 µg/mL); in the test on Staphylococcus aureus, > 128 µM; against Escherichia coli it was > 128 µM.
With `O=C(Nc1nc(-c2ccc(OCc3c(Cl)cccc3Cl)cc2)c(C(=O)O)s1)c1ccc(Cl)cc1Cl`, the MIC in test [1] was 45.5 µM (≈ 25.9 µg/mL); against Streptococcus pneumoniae [2] it was > 128 µM; against Streptococcus pneumoniae [3], > 128 µM; with Staphylococcus aureus, > 128 µM; in the test with Escherichia coli, > 128 µM.
Consider `CCOC(=O)c1sc(NC(=O)c2ccc(OC)cc2)nc1-c1ccc(OCc2c(Cl)cccc2Cl)cc1`, for which the MIC in test [1] is 7.6 µM (≈ 4.24 µg/mL); in the test on Streptococcus pneumoniae [2], > 128 µM; against Streptococcus pneumoniae [3], ≤ 0.112 µM; with Staphylococcus aureus, > 128 µM; against Escherichia coli, > 128 µM.
Regarding `CCOC(=O)c1ncn(-c2ccc(OCc3c(Cl)cccc3Cl)cc2)c1NC(=O)c1ccc(Cl)cc1`, the MIC in test [1] was > 128 µM.
The same measure, in the same setting: the value for `COc1c(N2C[C@@H]3CCCN[C@@H]3C2)c(F)cc2c(=O)c(C(=O)O)cn(C3CC3)c12` [MOXIFLOXACIN] was 0.5 µM (≈ 0.201 µg/mL); that for `O=C(Nc1c(C(=O)O)ncn1-c1ccc(OCc2c(Cl)cccc2Cl)cc1)c1ccc(Cl)cc1` was > 128 µM.
Consider `CCOC(=O)c1sc(NC(=O)c2ccc(Cl)cc2Cl)nc1-c1ccc(OCc2c(Cl)cccc2Cl)cc1`, for which the MIC in test [1] is 25.4 µM (≈ 15.1 µg/mL); in the test on Streptococcus pneumoniae [2], > 128 µM; in the test on Streptococcus pneumoniae [3], > 128 µM; in the test with Staphylococcus aureus, > 128 µM; with Escherichia coli, > 128 µM.
For GENTAMICIN, the MIC in the test on Streptococcus pneumoniae [2] turned out to be 6.9 µM; in the test with Streptococcus pneumoniae [3], 6.9 µM; with Staphylococcus aureus it was 6.9 µM; against Escherichia coli, 0.43 µM.
As to `CCOC(=O)c1sc(NC(=O)c2ccccc2)nc1-c1ccc(OCc2c(Cl)cccc2Cl)cc1`, the MIC was 61.2 µM (≈ 32.3 µg/mL) in test [1]; > 128 µM against Streptococcus pneumoniae [2]; ≤ 0.119 µM against Streptococcus pneumoniae [3]; > 128 µM in the test with Staphylococcus aureus; > 128 µM with Escherichia coli.
In the case of `C=CC(=O)Nc1nc(-c2ccc(OCc3c(Cl)cccc3Cl)cc2)c(C(=O)OCC)s1`, the MIC is 7.2 µM (≈ 3.44 µg/mL) in test [1]; > 128 µM in the test on Streptococcus pneumoniae [2]; ≤ 0.131 µM in the test on Streptococcus pneumoniae [3]; > 128 µM against Staphylococcus aureus; > 128 µM against Escherichia coli.
`O=C(Nc1oc(-c2ccc(OCc3c(Cl)cccc3Cl)cc2)nc1C(=O)O)c1ccc(Cl)cc1`: in test [1], the minimum inhibitory concentration (MIC) is > 128 µM.
Same read-out and setting: the value for `CCOC(=O)c1nc(-c2ccc(OCc3c(Cl)cccc3Cl)cc2)oc1NC(=O)c1ccc(Cl)cc1` was > 128 µM.
For `O=C(Nc1nc(-c2ccc(OCc3c(Cl)cccc3Cl)cc2)c(C(=O)O)s1)c1ccc(Cl)cc1`, the minimal inhibitory concentration (MIC) in test [1] is > 128 µM; against Streptococcus pneumoniae [2], > 128 µM; in the test with Streptococcus pneumoniae [3], ≤ 0.117 µM; in the test with Staphylococcus aureus it was > 128 µM; with Escherichia coli, > 128 µM.
Turning to `CC1(C)S[C@@H]2[C@H](NC(=O)[C@H](N)c3ccccc3)C(=O)N2[C@H]1C(=O)O` [AMPICILLIN], the MIC in the test on Streptococcus pneumoniae [2] came to 10.8 µM (≈ 3.77 µg/mL); with Streptococcus pneumoniae [3], 0.168 µM (≈ 0.0587 µg/mL); against Staphylococcus aureus it was 2.7 µM (≈ 0.943 µg/mL); in the test on Escherichia coli, 10.8 µM (≈ 3.77 µg/mL).
In the case of `O=[N+]([O-])c1cn2c(n1)OC[C@@H](OCc1ccc(OC(F)(F)F)cc1)C2` [PRETOMANID], the MIC in test [1] came out at 0.44 µM (≈ 0.158 µg/mL). That is a sub-micromolar value.
With `COc1ccc(C(=O)Nc2nc(-c3ccc(OCc4c(Cl)cccc4Cl)cc3)c(C(=O)O)s2)cc1`, the MIC in test [1] was > 128 µM; with Streptococcus pneumoniae [2], > 128 µM; against Streptococcus pneumoniae [3], ≤ 0.118 µM; in the test on Staphylococcus aureus, > 128 µM; against Escherichia coli, > 128 µM.
Consider `CCCC(=O)Nc1nc(-c2ccc(OCc3c(Cl)cccc3Cl)cc2)c(C(=O)O)s1`, for which the MIC was > 128 µM in test [1]; > 128 µM against Streptococcus pneumoniae [2]; ≤ 0.134 µM against Streptococcus pneumoniae [3]; > 128 µM with Staphylococcus aureus; > 128 µM in the test on Escherichia coli.
On to `O=C(Nc1nc(-c2ccc(OCc3c(Cl)cccc3Cl)cc2)c(C(=O)O)s1)c1ccccc1`, for which the MIC in test [1] is > 128 µM; against Streptococcus pneumoniae [2] it was > 128 µM; in the test with Streptococcus pneumoniae [3], ≤ 0.125 µM; in the test with Staphylococcus aureus it was > 128 µM; with Escherichia coli it was > 128 µM.
`NNC(=O)c1ccncc1` [ISONIAZID] came in with an MIC in test [1] of 0.81 µM (≈ 0.111 µg/mL).
